# Laboratory results taken from PMC11827156 (Malaria Journal, 2025).
# “Also recorded” adds a separate entry of the source. Like-named read-outs stand apart in the source and are kept apart here.
# Columns and labels:
# P. falciparum 3D7 [1] = conditions: cited from earlier work
# P. falciparum 3D7 [2] = format: cell-based, Plasmodium falciparum; conditions: 2.5 nM compound alone, 48 h
# P. falciparum 3D7 [3] = format: cell-based, Plasmodium falciparum
# [4] = target: P. falciparum PfSR25− (serpentine receptor 25 knockout strain); experiment: Comparative IC50 screening, 3D7 versus serpentine receptor 25 knockout strain; format: cell-based, Plasmodium falciparum; conditions: 72 h, 0.0019–2 µM, Student's t test
# How it was run: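 Asynchronous 3D7 and PfSR25− cultures (37 °C, 90% N2/5% O2/5% CO2) at 0.3% parasitaemia and 2% haematocrit were exposed for 72 h to eleven final concentrations. Controls were 0.13% DMSO and chloroquine 0.2441–250 nM. Cells were stained with SYBR Green-I (1:10,000) plus MitoTracker Deep Red (50 nM) for 20 min at 37 °C and read by flow cytometry. Survival was taken relative to DMSO, in triplicate over three experiments. IC50 ± SEM came from dose–response curves.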
# P. falciparum 3D7 [5] = experiment: Competition of TCAMS compounds; format: cell-based, Plasmodium falciparum; conditions: 48 h; for effect on the increase in parasitaemia promoted by melatonin: 2.5 nM compound with 100 nM melatonin; for effect on the increase in parasitaemia promoted by serotonin: 2.5 nM compound with 250 nM serotonin
# How it was run: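 Asynchronous P. falciparum 3D7 cultures (1% parasitaemia, 2% haematocrit) were given 2.5 nM test compound with or without 250 nM serotonin or 100 nM melatonin. Incubation was 48 h at 37 °C under mixed gas, with a DMSO solvent control. Cells were stained with SYBR Green-I (1:10,000) and MitoTracker Deep Red (50 nM) for 20 min at 37 °C, then parasitaemia was read by flow cytometry. Survival is relative to solvent; triplicate, 3 independent experiments.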
# HEK293 cells = experiment: Cytotoxicity of the compounds in HEK293 cells; format: cell-based, human; conditions: MTT, 72 h, 0.0019–2 µM; for CC50: read-out: CC50 nM HEK293
# How it was run: (§1)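 HEK293 cells (passages 7–12, grown in DMEM with 10% FBS and penicillin/streptomycin at 37 °C, 5% CO₂) were trypsinized and seeded at 10^4 cells/well. They were exposed to test compound or DMSO vehicle for 72 h. MTT (5 mg/mL reagent) was then added for 3 h, and the formazan was dissolved in DMSO. Absorbance was read at 570 nm and dose–response curves were fitted. Each condition was run in triplicate in 3 independent experiments.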
# [6] = tested on: knockout parasites (PfSR25−); conditions: cited from earlier work
# [7] = tested on: Plasmodium falciparum 3D7; experiment: Drug effects on erythrocytic cycle phases in synchronized cultures; format: cell-based
# How it was run: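 Sorbitol-synchronized P. falciparum 3D7 at 1% parasitaemia and 2% haematocrit received test compound (150 nM), chloroquine (150 nM) or 0.1% DMSO at 0, 12 or 24 h post-synchronization. Samples were taken at 12, 24, 36 and 48 h and stained for 30 min in HEPES-buffered Hank's with 1 µM Hoechst and […] thiazole orange. Flow cytometry gated rings, trophozoites and schizonts on DNA/RNA signal. Data are mean ± SD from one triplicate experiment.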
# P. falciparum = conditions: read-out: IC50, antimalarial activity; cited from earlier work
# [8] = Cytotoxicity of the compounds in HEK293 cells; format: cell-based, human; conditions: human, HEK293 cells
# How it was run: as §1
# [9] = tested on: P. falciparum gametocytes; conditions: read-out: IC50 against P. falciparum gametocytes; cited from earlier work
# P. falciparum Dd2 = conditions: 2 µM; cited from earlier work
# [10] = read-out: IC50 (nM) 3D7, Table 1, asynchronous culture, 72 h, 0.0019–2 µM, ± standard error of the mean
# [11] = Plasmodium falciparum, 3D7, 72 h, read-out: IC50 (nM) 3D7, Table 1, asynchronous culture, 72 h, 0.0019–2 µM, ± standard error of the mean
compound,measurement,setting,value
Melatotosil,action on melatonin in the cell cycle of P. falciparum 3D7,P. falciparum 3D7 [1],blocks the action of melatonin in the cell cycle of P. falciparum 3D7
"Cc1[nH]c2c(C)cccc2c1C1CCN(CCC2CCN(C(=O)/C=C/c3ccc(Cl)c(Cl)c3)CC2)CC1 [TCMDC-139803, Cc1[nH]c2c(C)cccc2c1C1CCN(CCC2CCN(CC2)C(= O)\C = C\c2ccc(Cl)c(Cl)c2)CC1]",effect on parasitaemia compared with the control,P. falciparum 3D7 [2],induced a significant increase in parasitaemia
same,IC50,P. falciparum 3D7 [3]; [10],91.9 ± 18.1 nM
same,difference of IC50 between 3D7 and PfSR25−,[4],none of the compounds tested were significantly different between the two strains
same,effect on the increase in parasitaemia promoted by melatonin,P. falciparum 3D7 [5],able to inhibit the increase in parasitaemia partially
same,effect on the increase in parasitaemia promoted by serotonin,P. falciparum 3D7 [5],partially inhibited the increase in parasitaemia promoted by serotonin
"CCOc1cc(CC)ccc1C1CCN(CCCCNC(=O)c2ccc(NC(=O)c3ccc(Cl)cc3)cc2)CC1.Cl [TCMDC-138317, Cl.CCOc1cc(CC)ccc1C1CCN(CCCCNC(= O)c2ccc(NC(= O)c3ccc(Cl)cc3)cc2)CC1]",cytotoxic activity in HEK293 cells,HEK293 cells,exhibited cytotoxic activity in HEK293 cells; also recorded: toxic to mammalian HEK293 cells
same,CC50,HEK293 cells,16.6 nM
same,IC50,"P. falciparum 3D7 [3]; read-out: IC50 nM 3D7, Table 2",80.8 nM
same,IC50,P. falciparum 3D7 [3]; [10],80.8 ± 25.9 nM
CCCCN(CCCC)CC(O)c1cc(Cl)cc2c1-c1ccc(Cl)cc1/C2=C/c1ccc(Cl)cc1 (stereo not drawn) [lumefantrine],susceptibility of PfSR25−,[6],increased susceptibility
"CCN(CC)CCCC(C)Nc1ccnc2cc(Cl)ccc12 (stereo not drawn) [Chloroquine, reference compound]",parasitaemia of knockout parasites (PfSR25−) versus wild-type (3D7),[6]; exposure for 24 h,significantly reduced parasitaemia compared with that of wild-type parasites (3D7)
same,ring phase parasites at the 36 h time point,"[7]; 150 nM added 12 h after synchronization, % parasitaemia, n = 3",0.30 ± 0.17%
same,parasitaemia at the 36 h time point,"[7]; 150 nM added 12 h after synchronization, n = 3",1.55 ± 0.87%
same,parasites developed into schizonts at the 24 h time point,"[7]; added at 0 h, control 18%",less than 0.5%
same,IC50,P. falciparum 3D7 [3]; [11],11.3 ± 0.7 nM
"O=C(/C=C/c1ccc(Cl)c(Cl)c1)NC1CCC(CN2CCC(c3c[nH]c4ccc(O)cc34)CC2)CC1 (stereo not drawn) [TCMDC-139494, Oc1ccc2[nH]cc(C3CCN(CC4CCC(CC4)NC(= O)\C = C\c4ccc(Cl)c(Cl)c4)CC3)c2c1]",IC50,P. falciparum 3D7 [3]; [10],122 ± 21.1 nM
same,difference of IC50 between 3D7 and PfSR25−,[4],none of the compounds tested were significantly different between the two strains
"CC(Cc1ccc(NC(=O)c2ccc(CNCCc3ccccc3)cc2)cc1)NCCc1cccc(Cl)c1.Cl (stereo not drawn) [TCMDC-139867, Cl.CC(Cc1ccc(NC(= O)c2ccc(CNCCc3ccccc3)cc2)cc1)NCCc1cccc(Cl)c1]",cytotoxic activity in HEK293 cells,HEK293 cells,exhibited cytotoxic activity in HEK293 cells
same,CC50,HEK293 cells,1280 nM
same,IC50,"P. falciparum 3D7 [3]; read-out: IC50 nM 3D7, Table 2",57.4 nM
same,IC50,P. falciparum 3D7 [3]; [10],57.4 ± 12.2 nM
same,difference of IC50 between 3D7 and PfSR25−,[4],none of the compounds tested were significantly different between the two strains
"CCCN(CCC)C1CCc2cccc(O)c2C1 (stereo not drawn) [8-OH-DPAT, 8-hydroxy-N-(di-n-propyl)-aminotetralin]",IC50,P. falciparum,400 nM
"COc1cc2nccc(Nc3ccc(Oc4ccccc4)cc3)c2cc1OC.Cl [TCMDC-131917, Cl.COc1cc2nccc(Nc3ccc(Oc4ccccc4)cc3)c2cc1OC]",IC50,P. falciparum 3D7 [3]; [11],120 ± 19.4 nM
same,difference of IC50 between 3D7 and PfSR25−,[4],none of the compounds tested were significantly different between the two strains
Clc1ccc2c(N3CCN(CCCN4CCN(c5ccnc6cc(Cl)ccc56)CC4)CC3)ccnc2c1 [piperaquine],susceptibility of PfSR25−,[6],increased susceptibility
"CN(CCCNCc1cccc2ccccc12)CCCNCc1cccc2ccccc12.Cl [TCMDC-137905, Cl.CN(CCCNCc1cccc2ccccc12)CCCNCc1cccc2ccccc12]",cytotoxic activity in HEK293 cells,HEK293 cells,exhibited cytotoxic activity in HEK293 cells
same,CC50 at 72 h,[8],5.55 µM
same,IC50,[9],230 nM
same,IC50,P. falciparum 3D7 [3]; [11],91.1 ± 18.4 nM
same,IC50,"P. falciparum 3D7 [3]; Plasmodium falciparum, 3D7, read-out: IC50 nM 3D7, Table 2",91.1 nM
same,difference of IC50 between 3D7 and PfSR25−,[4],none of the compounds tested were significantly different between the two strains
"O=C(/C=C/c1ccc(Cl)c(Cl)c1)N1CCC(CN2CCC(c3c[nH]c4cc(C(F)(F)F)ccc34)CC2)CC1 [TCMDC-139860, FC(F)(F)c1ccc2c(c[nH]c2c1)C1CCN(CC2CCN(CC2)C(= O)\C = C\c2ccc(Cl)c(Cl)c2)CC1]",effect on parasitaemia compared with the control,P. falciparum 3D7 [2],induced a significant increase in parasitaemia
same,IC50,P. falciparum 3D7 [3]; [10],65.1 ± 11.6 nM
same,difference of IC50 between 3D7 and PfSR25−,[4],none of the compounds tested were significantly different between the two strains
same,"inhibition of parasite development, strain Dd2",P. falciparum Dd2,≤ 50%
same,effect on the increase in parasitaemia promoted by melatonin,P. falciparum 3D7 [5],able to inhibit the increase in parasitaemia partially
same,effect on the increase in parasitaemia promoted by serotonin,P. falciparum 3D7 [5],partially inhibited the increase in parasitaemia promoted by serotonin
